Measurements of several laboratories.
Compare with care: the assays were run in different laboratories.
Target: 5'-AMP-activated protein kinase catalytic subunit alpha-2 (PRKAA2, Homo sapiens, UniProt P54646)

SMILES | test | conditions | endpoint | value
Cc1ccc(NC(=O)c2ccc(C)c(C(F)(F)F)c2)cc1C#Cc1nn(C2CCC(O)CC2)c2ncnc(N)c12 (stereo not shown) | cell-free assay | 10 µM | remaining signal | 90%
CCCOc1ccc(OC)c(F)c1C(=O)c1ccc(C(=O)N[C@@H]2CNC[C@H]2NC(=O)c2ccc3[nH]ncc3c2)cc1 | enzyme activity, inhibitor | 0.75 µM | remaining activity | 6%
CN([C@@H]1CCc2c(CC(=O)O)c3cc(S(C)(=O)=O)ccc3n2C1)S(=O)(=O)c1ccc(F)cc1 | cell-free assay, competition with immobilised ligand | 1 µM | remaining binding | 100%
CN1CC(Oc2cnc(C#N)cc2-c2ccn3nc(NC(=O)C4CC4)cc3c2)C1 | enzyme activity, inhibitor | 1 µM | inhibition | 3%
Cc1cnc(NC2CCOCC2)nc1-n1cnc(C(=O)NC(CN)c2cc(F)cc(Cl)c2)c1 (stereo not shown) | enzyme activity, inhibitor, radiometric | 1 µM | remaining activity | 31%
COc1cc(-c2cc(-c3ccc(N4CCNCC4)cc3)cnc2C)cc(OC)c1OC | enzyme activity, inhibitor | 0.1 µM | inhibition | 1%
Cc1cc(NC(=O)c2cccc3cc(-c4cccc5[nH]nc(N)c45)ccc23)ccc1F | enzyme activity, inhibitor | 0.1 µM | activity vs control | 97%
O=C(O)[C@H]1[C@H](Cn2nnc3ccccc3c2=O)CC[C@@H]1C(=O)c1ccc(OCCC2CCOCC2)cc1 | cell-free assay, competition with immobilised ligand | 1 µM | remaining binding | 100%
COc1cccc2c(NCc3ccccc3)nc(-n3c(N)nc4ccccc43)nc12 | target engagement in cells, inhibitor, chemoproteomics | 20 mM | inhibition | 11.9%
CC(=O)N1CCC(c2ccc(C(=O)NC3=NCCN3)cc2C(F)(F)F)CC1 | cell-free assay, competition with immobilised ligand | 1 µM | remaining binding | 100%
Nc1ncnc2occ(-c3ccc(NC(=O)Nc4cc(C(F)(F)F)ccc4F)cc3)c12 | cell-free assay | 20 µM | remaining signal | 7.6%
CC(=O)N1CCC(c2ccc(C(=O)NC(=N)N)cc2C(F)(F)F)CC1 | cell-free assay, competition with immobilised ligand | 1 µM | remaining binding | 100%
Cc1ccc(C(=O)Nc2ccc(CN3CCN(C)CC3)c(C(F)(F)F)c2)cc1C#Cc1cnc2cccnn12 | enzyme activity | 23.5 nM | remaining activity | 99%
